From PubChem
DDE Tn6 FP inh – inhibitors of Tn6 peptide binding to human fibrin DD(E); 370,000 compounds, 0.21% hits; P02675; inhibition, % at 8.3 µM; Fibrin DD(E) TRITC-Tn6 fluorescence polarization displacement;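 active = inhibition above a per-campaign cutoff: mean of compounds within control limits plus 3 SD, cut at about 15% in these data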;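 also: 0% = median of all compound wells on the plate and 100% = blocking peptide control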
Target sequence (P02675 whole entry, looked up): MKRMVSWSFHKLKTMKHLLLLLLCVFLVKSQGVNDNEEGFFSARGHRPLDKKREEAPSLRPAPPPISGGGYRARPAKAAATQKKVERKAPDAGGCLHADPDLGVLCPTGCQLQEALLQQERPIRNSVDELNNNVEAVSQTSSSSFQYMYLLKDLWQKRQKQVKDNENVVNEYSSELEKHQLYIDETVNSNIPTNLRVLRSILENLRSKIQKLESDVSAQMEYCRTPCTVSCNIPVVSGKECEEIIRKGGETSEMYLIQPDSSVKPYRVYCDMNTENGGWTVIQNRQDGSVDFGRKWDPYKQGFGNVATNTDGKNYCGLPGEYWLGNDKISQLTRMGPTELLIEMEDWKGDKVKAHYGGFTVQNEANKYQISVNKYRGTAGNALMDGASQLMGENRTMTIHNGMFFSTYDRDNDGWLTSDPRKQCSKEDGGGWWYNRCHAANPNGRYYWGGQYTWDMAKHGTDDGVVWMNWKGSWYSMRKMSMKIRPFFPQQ
DAGLB inh – blocks human DAGLB lipase activity; Q8NCG7; HEK293T DAGLB membrane lysate, EnzChek fluorogenic substrate; inhibition, % at 5.17 µM; 340,000 compounds, 0.059% hits; in the data active = inhibition above about 34%;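 also: 0% = enzyme with vehicle and 100% = wells lacking enzyme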
Tn7 DDE FP – DD(E)-Tn7 binding inhibition, primary FP screen; inhibition, % at 8.3 µM; FP displacement of FITC-Tn7 peptide from fibrin DD(E); 0% = median of compound wells per plate; 370,000 compounds, 0.13% hits; P02675;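 active = inhibition above the mean of compounds falling within the control limits plus 3 SD of them, cut at about 14% in these data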;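 also: 0% = plate median of compound wells and 100% = 10 µM Aha-Tn7 peptide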
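Test system – human fibrin DD(E) · Times – 10 min preincubation, 3 h with tracer, room temperature · Detection – fluorescence polarization of the labelled Tn7 tracer · Measure – percent inhibition normalized to high-control wells · Benchmarks – high control wells with 10 µM unlabelled Aha-Tn7 peptide (full inhibition) · Repeats – singlicate testing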
TAG inh – reduces triacylglycerol accumulation in H9c2 cells; AID 651582; inhibition, % at 12.5 µM; 230,000 compounds, 0.66% hits; Nile Red lipid (TAG) fluorescence; cells loaded with 200 µM oleic acid;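 active = pattern-corrected inhibition of lipid staining of at least 50% with the nuclear-stain viability signal not falling by more than 50%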;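 also: 0% = DMSO wells and 100% = triacsin C control wells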
Cardio protect – protects H9c2 cardiomyocytes from peroxide injury; 360,000 compounds, 0.63% hits; AID 588492; protection from H2O2 cell death, % at 20 µM; H2O2 injury protection, ATPLite, 2 h;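 active = compounds giving at least 50% protection of heart cells from peroxide-induced death in the single-dose screen, raw or plate-pattern-corrected value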;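 also: 0% = DMSO wells with peroxide and 100% = DMSO wells without peroxide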
MT1-MMP act inh – blocks activation of human MT1-MMP; P50281; 360,000 compounds, 0.061% hits; HT1080 RFP-PRO-GFP cells, GFP/RFP ratio fluorescence, overnight; percent of plate control window, DMSO zero; GFP/RFP ratio change, % at 20 µM;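 active = GFP/RFP ratio change of at least 30% with cell ATP level not reduced by more than half and red fluorescence within 50% of control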
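Test system: HT1080 cells expressing an RFP-PRO-GFP fluorescent reporter construct / Compound dosing: single-point 20 µM compound, 1% DMSO / Schedule: cells overnight before dosing, compound overnight, 37 °C, 5% CO2 / Evaluation: GFP/RFP fluorescence ratio / Control set: DMSO and RFP-L50D-GFP cell wells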
TAG conf – confirmation of triacylglycerol accumulation inhibitors. shares compounds with TAG inh. 990 compounds, 71% hits. inhibition, % at 12.5 µM. H9c2 lipid accumulation, Nile Red fluorescence; cells loaded with 200 µM oleic acid;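 active = mean inhibition across replicates of 40% or more; inactive = mean inhibition below 40%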;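 also: plate controls were DMSO only wells for no effect and Triacsin C treated wells for full effect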
Numbers without * were called inactive; x = not tested or not shown. This is a sample that favours compounds with a hit; in the whole collection about 1.4% have one here.

SMILES	DDE Tn6 FP inh	DAGLB inh	Tn7 DDE FP	TAG inh	Cardio protect	MT1-MMP act inh	TAG conf
COc1ccc(S(=O)(=O)N(Cc2ccccc2)Cc2nc3ccccc3c(=O)[nH]2)cc1	-7	0	2	6	13	7	x
Oc1ccc(CN2CCN(Cc3ccccc3)CC2)c2cccnc12	-2	3	-3	9	40	0	x
COc1cc(/C=C2/NC(=O)N(Cc3ccccc3F)C2=O)ccc1O	-3	4	2	59*	10	-1	63*
CCCC[C@@H]1CNC(=S)N1CCc1cccc(F)c1	8	1	4	-14	-10	3	x
CCOc1ccccc1-c1nc(-c2ccc(NC(=O)Cc3ccccc3OC)cc2)no1	3	-6	-2	71*	-4	-5	46*
CCCCc1c(C)c2cc(C)ccc2[nH]c1=O	-2	2	-4	-37	-1	4	x
COc1ccc(-c2nc(-c3ccccc3)c(-c3cc([N+](=O)[O-])ccc3C)[nH]2)cc1OC	4	-2	-1	50*	-2	2	58*
C[C@H]1[C@@H](NC(=O)C2CCOC2)CC[C@@]23CCCN2C(=O)CCC[C@@H]13 (some centres undefined)	7	x	-4	x	x	x	x
COc1ccccc1NC(=O)COC(=O)c1cnc(C)cn1	3	2	7	0	2	3	x
CC(C)C(C)(C#N)NC(=O)CSc1nc2scc(-c3ccco3)c2c(=O)n1-c1ccccc1 (centres undefined)	-3	-2	-1	70*	16	-2	44*
Cc1ccc(CNC(=O)c2ccc(N3CCC4(CC3)CC(c3ccccc3)=NO4)c(NC(=O)c3ccc(Br)cc3)c2)cc1	-8	-5	-6	55*	2	0	56*
O=C(c1cc(-c2ccccc2Cl)nc2ccccc12)N1CCN(c2ccccc2O)CC1	3	2	11	-2	21	-2	x
Cc1ccc(-c2cc(C(F)F)n3ncc(C(=O)Nc4c(C)nn(Cc5c(Cl)cccc5Cl)c4C)c3n2)cc1	-6	-8	-4	89*	8	-9	47*
Cc1cc(NC(=O)CC2CCCC2)n(-c2nc3ccccc3[nH]2)n1	-16	-11	-2	59*	32	-8	54*
COC(=O)[C@]1(CC(C)C)N[C@H](c2ccc(-c3ccc(OC)cc3)cc2)[C@@H]2C(=O)N(C)C(=O)[C@@H]21	4	-13	8	54*	-3	-6	36
Nc1c(Cl)cc(-c2csc(N3CCCC3c3nc4cc(Cl)c(N5CCCCC5)cc4n3CCOCCO)n2)cc1Cl (centres undefined)	-4	0	-2	75*	-5	-1	81*
Cc1ccc(CNC(=O)c2ccc(N3CCC4(CC3)CC(c3ccccc3)=NO4)c(NC(=O)c3ccco3)c2)cc1	-1	-9	1	7	2	2	x
FC(F)(F)Oc1ccc(Cn2ccc3ccc(-c4ccc5ccn(Cc6ccccc6)c5c4)cc32)cc1	-8	x	4	x	x	x	x
CCCc1cc(N2CCCC2)n2nc(C)c(-c3ccccc3)c2n1	-5	-8	-7	66*	-14	-5	41*
COc1ccc(-c2sc3cc4c(cc3c2C#Cc2ccc(N)cc2)OCO4)cc1	-9	2	2	55*	-14	0	58*
C=CCC[C@@H](Cc1ccc(F)cc1)C(=O)OC[C@@H](Cc1c[nH]c2ccccc12)NC(=O)[C@H](CC=C)CC(=O)N(CCO)Cc1ccccc1	4	-1	-1	57*	-6	-14	71*
COc1cc(-c2cnc3c(NC=O)cc(-c4cccnc4)cn23)cc(OC)c1OC	4	x	4	54*	76*	-3	46*
COc1ccc(S(=O)(=O)N2c3cc(Cl)ccc3Oc3nc4ccccc4nc32)cc1	0	-5	-2	52*	-10	15	28
CCN(CC)CCn1c(SCC(=O)Nc2cccc(OC)c2)nc2c(sc3ccccc32)c1=O	-3	-1	2	52*	1	-1	54*
COc1ccc(/C(C)=N/N=C(N)N)c(O)c1	0	0	4	0	-6	-2	x
